ChEMBL document CHEMBL4425087, “Antibacterial Azaphilones from an Endophytic Fungus, Colletotrichum sp. BS4” (2016)
In brackets after ≈: the same amount, converted by molar mass. Activity calls are given as the source filed them. No cut-off for these calls is given here.

Experiments:
Staphylococcus aureus = assay: Antibacterial activity against Staphylococcus aureus DSM 799 incubated for 24 hrs by disk diffusion method; assay type: functional
How it was run: (§1)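 Standard control strains from the DSMZ collection (Braunschweig): E. coli and B. subtilis as common environmental strains, and S. aureus and P. aeruginosa as human pathogenic clinical strains. Run by the authors' previously described procedure.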

Escherichia coli = assay: Antibacterial activity against Escherichia coli DSM 1116 incubated for 24 hrs by disk diffusion method; assay type: functional; how it was run: as §1
THP-1 [1] = assay: Cytotoxicity against human THP1 cells assessed as reduction in cell survival by measuring inhibition of intracellular ATP level at 0.01 to 100 uM after 48 hrs by ATPlite assay; assay type: functional, cell-based
How it was run: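 THP-1 human acute monocytic leukemia cells, in vitro. ATPlite luminescence measures depletion of cytoplasmic ATP.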

Bacillus subtilis = assay: Antibacterial activity against Bacillus subtilis DSM 1088 incubated for 24 hrs by disk diffusion method; assay type: functional; how it was run: as §1
Pseudomonas aeruginosa = assay: Antibacterial activity against Pseudomonas aeruginosa DSM 22644 incubated for 24 hrs by disk diffusion method; assay type: functional; how it was run: as §1
THP-1 [2] = assay: Cytotoxicity against human THP1 cells assessed as reduction in cell survival by measuring inhibition of mitochondrial metabolic activity at 0.01 to 100 uM after 48 hrs by resazurin assay; assay type: functional, cell-based
How it was run: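 Human acute monocytic leukemia THP-1 cells, in vitro. Resazurin-based read-out measures inhibition of mitochondrial metabolic activity.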

Brevibacillus brevis = assay: Antibacterial activity against Bacillus brevis by disk diffusion method; assay type: functional
Bacillus spizizenii = assay: Antibacterial activity against Bacillus subtilis ATCC 6633 by disk diffusion method; assay type: functional

CC[C@H](C)C(=O)[C@H]1C(=O)O[C@@]2(C)C(=O)C=C3C=C(C)OC=C3[C@H]12 [CHERMESINONE B]
MIC (Staphylococcus aureus; DSM 799, 24 h): > 10 mg/L
MIC (Escherichia coli; DSM 1116, 24 h): > 10 mg/L
Activity (THP-1 [1]): inactive
MIC (Bacillus subtilis; DSM 1088, 24 h): > 10 mg/L
MIC (Pseudomonas aeruginosa; DSM 22644, 24 h): > 10 mg/L
Activity (THP-1 [2]): inactive

CCCCCCCCCCCCCCCCCC[C@H](C)C(=O)C1=C2C3=COC(C)=CC3=CC(=O)[C@]2(C)OC1=O
MIC (Brevibacillus brevis): 5 mg/L (≈ 9.28 µM)
MIC (Bacillus spizizenii): 5 mg/L (≈ 9.28 µM)

CC[C@H](C)C(=O)[C@@H]1C(=O)O[C@@]2(C)C(=O)C=C3C=C(C)OC=C3[C@@H]12
MIC (Staphylococcus aureus; DSM 799, 24 h): 5 mg/L (≈ 15.8 µM)
MIC (Escherichia coli; DSM 1116, 24 h): > 10 mg/L
Activity (THP-1 [1]): inactive
MIC (Bacillus subtilis; DSM 1088, 24 h): > 10 mg/L
MIC (Pseudomonas aeruginosa; DSM 22644, 24 h): > 10 mg/L
Activity (THP-1 [2]): inactive

CN[C@@H]1[C@H](O[C@H]2[C@H](O[C@H]3[C@H](O)[C@@H](O)[C@H](N=C(N)N)[C@@H](O)[C@@H]3N=C(N)N)O[C@@H](C)[C@]2(O)C=O)O[C@@H](CO)[C@H](O)[C@H]1O [STREPTOMYCIN]
MIC (Staphylococcus aureus; DSM 799, 24 h): 5 mg/L (≈ 8.6 µM)
MIC (Escherichia coli; DSM 1116, 24 h): 1 mg/L (≈ 1.72 µM)
MIC (Bacillus subtilis; DSM 1088, 24 h): 5 mg/L (≈ 8.6 µM)
MIC (Pseudomonas aeruginosa; DSM 22644, 24 h): 10 mg/L (≈ 17.2 µM)

CC[C@H](C)C1=C2C(=O)O[C@@]3(C)C(=O)C=C4C=C(C)O[C@@H](O1)[C@@]4(O)[C@@]23O
MIC (Staphylococcus aureus; DSM 799, 24 h): > 10 mg/L
MIC (Escherichia coli; DSM 1116, 24 h): 1 mg/L (≈ 2.87 µM)
Activity (THP-1 [1]): inactive
MIC (Bacillus subtilis; DSM 1088, 24 h): 0.1 mg/L (≈ 0.287 µM)
MIC (Pseudomonas aeruginosa; DSM 22644, 24 h): > 10 mg/L
Activity (THP-1 [2]): inactive

GENTAMICIN
MIC (Staphylococcus aureus): 1 mg/L
MIC (Escherichia coli): 1 mg/L
MIC (Bacillus subtilis): 1 mg/L
MIC (Pseudomonas aeruginosa): 1 mg/L

CC[C@H](C)C(=O)[C@H]1C(=O)O[C@@]2(C)C(=O)C=C3C=C(C)OC[C@H]3[C@H]12
MIC (Staphylococcus aureus; DSM 799, 24 h): > 10 mg/L
MIC (Escherichia coli; DSM 1116, 24 h): 5 mg/L (≈ 15.7 µM)
Activity (THP-1 [1]): inactive
MIC (Bacillus subtilis; DSM 1088, 24 h): > 10 mg/L
MIC (Pseudomonas aeruginosa; DSM 22644, 24 h): > 10 mg/L
Activity (THP-1 [2]): inactive
